Measured values collected from several papers.
pIC50: −log10 of the molar value.
PPO3: PPO3 (Agaricus bisporus, UniProt C7FF04)
HDAC2: Histone deacetylase 2 (HDAC2, Homo sapiens, UniProt Q92769)
HTR2A: 5-hydroxytryptamine receptor 2A (HTR2A, Homo sapiens, UniProt P28223)

| Compound | target | assay | pIC50 |
| --- | --- | --- | --- |
| Nc1nc(-c2ccccc2)cc(-c2ccc(-c3cc(-c4ccccc4)nc(N)n3)cc2)n1 | PPO3 | enzyme activity, inhibitor, absorbance | 4.06 |
| O=C(/C=C/c1cccc(OS(=O)(=O)Oc2ccc(C(F)(F)F)cc2)c1)NO | HDAC2 | enzyme activity, inhibitor, fluorescence | 6.35 |
| CC(C)C(N)CCN(C)C(=O)C(=O)Nc1cc2ccccc2cc1Cl (stereo not drawn) | HTR2A | calcium signal, antagonist | 4.80 |
| C#Cc1ccc2c(=O)[nH]nc(Cc3ccc(F)c(C(=O)N4CCN(C(=O)C=C)CC4)c3)c2c1 | Poly [ADP-ribose] polymerase 1 (PARP1, Homo sapiens, UniProt P09874) | enzyme activity, inhibitor | 6.07 |
| C=CCNC(=O)C(C)N1CCCC(c2ccc(O)cc2)C1 (stereo not drawn) | HTR2A | calcium signal, antagonist | 4.80 |
| CCc1c(C)nc(-c2ccc(Cl)s2)nc1Nc1ccc(CC(=O)O)cc1 | cGMP-specific 3',5'-cyclic phosphodiesterase (PDE5A, Homo sapiens, UniProt O76074) | enzyme activity, inhibitor, FP | ~3.81 |
| c1ccc(O[C@H]2CCN(Cc3ccc(-c4ccn[nH]4)o3)C2)cc1 | HTR2A | calcium signal, antagonist | 5.28 |
| Nc1ccc(-c2cc(-c3ccc(-c4cc(-c5ccc(N)cc5)nc(N)n4)cc3)nc(N)n2)cc1 | PPO3 | enzyme activity, inhibitor, absorbance | 4.91 |
| NCC1Cc2cc(F)ccc2N(C(=O)Cc2cc(F)ccc2Br)C1 (stereo not drawn) | HTR2A | calcium signal, antagonist | 5.94 |
| O=C1CC[C@H](N2Cc3cc(N4CCN(CC5CCN(c6ccc([C@@H]7c8ccc(O)cc8CC[C@@H]7c7ccccc7)cc6)CC5)CC4)ccc3C2=O)C(=O)N1 | Kappa-type opioid receptor (OPRK1, Homo sapiens, UniProt P41145) | ligand displacement, radioligand | 6.60 |
| Nc1nc(-c2ccc(I)cc2)cc(-c2ccc(-c3cc(-c4ccc(I)cc4)nc(N)n3)cc2)n1 | PPO3 | enzyme activity, inhibitor, absorbance | 4.51 |
| O=C(NO)c1cncc(OS(=O)(=O)Oc2ccc(-n3ccnc3)cc2)c1 | HDAC2 | enzyme activity, inhibitor, fluorescence | 5.86 |
